Values belong to the compound of their own block, whether it stands above or below them.
Columns and labels:
Rattus norvegicus [1] = assay: Percent change in total cholesterol in the acute cholesterol-fed rat model (APCC) of hypercholesterolemia at 3 mg/Kg; type: functional
Outline: (§1)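 Acute rat model: compound given by gavage at 30 or 3 mg/kg in 1.5% carboxymethylcellulose/0.2% Tween-20 in water (3-4 pm). Rats then fed overnight a diet with 5.5% peanut oil, 1.5% cholesterol, 0.5% cholic acid. Result is percent decrease in plasma total cholesterol versus controls.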

Rattus norvegicus [2] = assay: Percent change in total cholesterol in the acute cholesterol-fed rat model (APCC) of hypercholesterolemia at 30 mg/Kg; type: functional; outline: as §1
[3] = molecular target: T1, Sterol O-acyltransferase 1 (Rattus norvegicus, UniProt O70536); assay: Inhibition of Acyl coenzyme A:cholesterol acyltransferase 1 from rat liver microsomes
T1 sequence (O70536 whole entry): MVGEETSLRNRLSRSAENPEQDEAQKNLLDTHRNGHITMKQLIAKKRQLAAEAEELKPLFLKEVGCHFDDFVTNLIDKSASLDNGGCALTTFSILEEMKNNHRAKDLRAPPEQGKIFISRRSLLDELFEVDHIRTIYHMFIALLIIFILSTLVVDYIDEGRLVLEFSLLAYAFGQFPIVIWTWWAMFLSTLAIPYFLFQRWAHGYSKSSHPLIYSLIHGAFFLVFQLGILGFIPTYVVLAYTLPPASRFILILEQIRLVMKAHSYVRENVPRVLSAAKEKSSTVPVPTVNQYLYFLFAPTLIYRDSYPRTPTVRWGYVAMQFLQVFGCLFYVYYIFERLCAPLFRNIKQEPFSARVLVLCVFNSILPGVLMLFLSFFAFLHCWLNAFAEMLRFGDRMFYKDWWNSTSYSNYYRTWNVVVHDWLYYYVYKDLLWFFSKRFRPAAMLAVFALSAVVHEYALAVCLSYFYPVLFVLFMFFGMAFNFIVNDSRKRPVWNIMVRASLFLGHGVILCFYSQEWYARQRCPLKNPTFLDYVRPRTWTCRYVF
Outline: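 Microsomes isolated from livers of cholesterol-fed rats were incubated with compound and [1-14C]oleoyl-CoA to measure ACAT inhibition; IC50 reported in μM.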

[4] = molecular target: T2, Sterol O-acyltransferase 1 (Rattus norvegicus) (UniProt O70536); assay: Inhibition of rat liver microsomal Acyl coenzyme A:cholesterol acyltransferase 1 from rabbit plasma after an oral dose of 25 mg/kg; type: cell-free
T2 sequence (whole entry): T1 sequence (O70536 whole entry)
Outline: (§2)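 Male New Zealand white rabbits conditioned to meal feeding for 1 week, then given a meal containing drug at 25 mg/kg in 3% peanut oil/3% coconut oil vehicle. Plasma was sampled at 0, 1, 2 and 4 h and extracted into hexane, then redissolved in chloroform/methanol (2:1). It was assayed for liver microsomal ACAT inhibition against standards of compound spiked into rabbit plasma in DMSO.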

[5] = Acyl coenzyme A:cholesterol acyltransferase inhibition in cell culture measured in murine IC-21 macrophages.
Outline: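 Murine IC-21 macrophages preincubated 16 h in serum-free DMEM with albumin (20 μM) and phosphatidylserine/cholesterol vesicles; then compound in DMSO for 1 h, then 14C-sodium oleate added for 4 more h. Lipids extracted in hexane/2-propanol with [14C]cholesterol internal standard; neutral lipids separated by TLC, phosphorimaged; protein by Lowry. IC50 is the concentration giving 50% inhibition.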

Oryctolagus cuniculus [6] = assay: Percent change in plasma total cholesterol at dose 25 mg/Kg in rabbits; type: functional
Outline: (§3)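 Injured cholesterol-fed rabbits: diet of 0.5% cholesterol, 3% peanut oil, 3% coconut oil for 9 weeks (1 week before, 8 weeks after surgery), producing thoracic aortic and iliac-femoral lesions. Doses 1, 5 or 25 mg/kg. Thoracic aortic lesion coverage, plasma total cholesterol and triglycerides given as percent change versus control; Student's t-test, p < 0.05.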

Oryctolagus cuniculus [7] = assay: Percent change in plasma triglyceride levels at dose 5 mg/Kg in rabbits; type: functional; outline: as §3
[8] = molecular target: T2, Sterol O-acyltransferase 1 (Rattus norvegicus); assay: Compound at 5 mg/Kg was tested for the inhibition of rat liver microsomal Acyl coenzyme A:cholesterol acyltransferase 1 in plasma drawn from chow fed rabbits; type: cell-free
[9] = molecular target: T2, Sterol O-acyltransferase 1 (Rattus norvegicus); assay: Compound at 1 mg/Kg was tested for the inhibition of rat liver microsomal Acyl coenzyme A:cholesterol acyltransferase 1 in plasma drawn from chow fed rabbits; type: cell-free
Rattus norvegicus [10] = organism: Rattus norvegicus; assay: Compound was tested for the percent change in total cholesterol (TC) by chronic rat model; type: functional
Oryctolagus cuniculus [11] = assay: Percent change in plasma triglyceride levels at dose 25 mg/Kg in rabbits; type: functional; outline: as §3
Oryctolagus cuniculus [12] = assay: Percent change in TC relative to untreated controls at 5 mg/Kg in cholesterol fed rabbits (CFR)
Oryctolagus cuniculus [13] = assay: Percent change in plasma total cholesterol at dose 5 mg/Kg in rabbits; type: functional; outline: as §3
Oryctolagus cuniculus [14] = assay: Percent change in lesion coverage relative to control in the thoracic aorta at dose 5 mg/Kg in rabbits; type: functional; outline: as §3
Oryctolagus cuniculus [15] = assay: Percent change in TC relative to untreated controls at 25 mg/Kg in cholesterol fed rabbits (CFR)
Oryctolagus cuniculus [16] = assay: Percent change in plasma triglyceride levels at dose 1 mg/Kg in rabbits; type: functional; outline: as §3
[17] = molecular target: T2, Sterol O-acyltransferase 1 (Rattus norvegicus); assay: Compound at 25 mg/Kg was tested for the inhibition of rat liver microsomal Acyl coenzyme A:cholesterol acyltransferase 1 in plasma drawn from chow fed rabbits; type: cell-free; outline: as §2
Canis familiaris = assay: CDOG represents the C-fed female Beagle dog model, data expressed as percent change in TC relative to untreated controls at compound concentration of 10 mg/Kg; type: functional, Canis lupus familiaris
Outline: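 Cholesterol-fed female Beagle dogs given bulk drug in capsules daily before meals for 1 week at 10 mg/kg. Plasma total cholesterol compared before and after treatment.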

Oryctolagus cuniculus [18] = assay: Percent change in plasma total cholesterol at dose 1 mg/Kg in rabbits; type: functional; outline: as §3
Oryctolagus cuniculus [19] = assay: Percent change in lesion coverage relative to control in the thoracic aorta at dose 25 mg/Kg in rabbits; type: functional; outline: as §3
Oryctolagus cuniculus [20] = assay: Percent change in lesion coverage relative to control in the thoracic aorta at dose 1 mg/Kg in rabbits; type: functional; outline: as §3

IC50 [3]: 22 nM
inhibition [4]: 12%
IC50 [5]: 54 nM
SMILES: CCCCCCCCCCCCc1cn(C(C(=O)Nc2c(OC)cc(OC)cc2OC)c2ccccc2)nn1 (stereo not given)
DeltaTC (Rattus norvegicus [1]): -66%
DeltaTC (Rattus norvegicus [2]): -69%

IC50 [3]: 32 nM
SMILES: CCCCCCCCCCCCc1cc(CC(=O)Nc2c(OC)cc(OC)cc2OC)on1
DeltaTC (Rattus norvegicus [1]): -42%
DeltaTC (Rattus norvegicus [2]): -59%

IC50 [3]: 24 nM
SMILES: CCCCCCCCCCCCc1cc(C(C(=O)Nc2c(C(C)C)cccc2C(C)C)c2ccccc2)no1 (stereo not given)

inhibition [8]: 46%
inhibition [9]: 0%
inhibition [17]: 94%
IC50 [3]: 15 nM
inhibition [4]: 94%
IC50 [5]: 170 nM
SMILES: CCCCCCCCCCCCc1cc(C(C(=O)Nc2c(OC)cc(OC)cc2OC)c2ccccc2)on1 (stereo not given)
DeltaTC (Oryctolagus cuniculus [6]): -26%
DeltaTG (Oryctolagus cuniculus [7]): 111%
CPCC (Rattus norvegicus [10]): -65
DeltaTC (Oryctolagus cuniculus [11]): 168%
DeltaTC (Oryctolagus cuniculus [12]): -64%
DeltaTC (Oryctolagus cuniculus [13]): -32%
Activity (Oryctolagus cuniculus [14]): -46%
DeltaTC (Oryctolagus cuniculus [15]): -76%
DeltaTC (Rattus norvegicus [1]): -68%
DeltaTC (Oryctolagus cuniculus [16]): 1%
CDOG (Canis familiaris): -44
DeltaTC (Oryctolagus cuniculus [18]): -26%
Activity (Oryctolagus cuniculus [19]): -32%
DeltaTC (Rattus norvegicus [2]): -68%
Activity (Oryctolagus cuniculus [20]): -53%

SMILES: CCCCCCCCCCC(C)(C)C(=O)Nc1c(OC)cc(OC)cc1OC [CL-976]
DeltaTC (Oryctolagus cuniculus [6]): -24%
DeltaTC (Oryctolagus cuniculus [11]): -7%
Activity (Oryctolagus cuniculus [19]): -41%

IC50 [3]: 19 nM
SMILES: CCCCCCCCCCCCc1cc(C(C(=O)Nc2c(C(C)C)cccc2C(C)C)c2ccccc2)on1 (stereo not given)
DeltaTC (Rattus norvegicus [1]): -10%
DeltaTC (Rattus norvegicus [2]): -52%

IC50 [3]: 100 nM
SMILES: CCCCCCCCCCCCc1cc(C2(C(=O)Nc3c(OC)cc(OC)cc3OC)CCCC2)no1
DeltaTC (Rattus norvegicus [2]): -29%

IC50 [3]: 14 nM
SMILES: CCCCCCCCCCCCc1nnc(C(C(=O)Nc2c(C(C)C)cccc2C(C)C)c2ccccc2)o1 (stereo not given)
DeltaTC (Rattus norvegicus [1]): -23%
DeltaTC (Rattus norvegicus [2]): -64%

inhibition [8]: 68%
inhibition [9]: 0%
inhibition [17]: 92%
IC50 [3]: 22 nM
inhibition [4]: 92%
IC50 [5]: 310 nM
SMILES: CCCCCCCCCCCCc1cc(C(C(=O)Nc2c(OC)cc(OC)cc2OC)c2ccccc2)no1 (stereo not given)
DeltaTC (Oryctolagus cuniculus [6]): -27%
DeltaTG (Oryctolagus cuniculus [7]): 66%
CPCC (Rattus norvegicus [10]): -61
DeltaTC (Oryctolagus cuniculus [11]): 157%
DeltaTC (Oryctolagus cuniculus [12]): -66%
DeltaTC (Oryctolagus cuniculus [13]): -27%
Activity (Oryctolagus cuniculus [14]): -29%
DeltaTC (Rattus norvegicus [1]): -50%
DeltaTC (Oryctolagus cuniculus [16]): 24%
CDOG (Canis familiaris): -44
DeltaTC (Oryctolagus cuniculus [18]): -17%
Activity (Oryctolagus cuniculus [19]): -36%
DeltaTC (Rattus norvegicus [2]): -72%
Activity (Oryctolagus cuniculus [20]): -20%

IC50 [3]: 17 nM
inhibition [4]: 21%
IC50 [5]: 48 nM
SMILES: CCCCCCCCCCCCc1nnc(C(C(=O)Nc2c(OC)cc(OC)cc2OC)c2ccccc2)o1 (stereo not given)
CPCC (Rattus norvegicus [10]): -39
DeltaTC (Rattus norvegicus [1]): -64%
DeltaTC (Rattus norvegicus [2]): -57%

IC50 [3]: 100 nM
SMILES: CCCCCCCCCCCCc1cc(C(C(=O)Nc2ccc(F)cc2F)c2ccccc2)no1 (stereo not given)
DeltaTC (Rattus norvegicus [2]): -29%

IC50 [3]: 51 nM
SMILES: CCCCCCCCCCCCc1cc(C(C(=O)Nc2ccc(F)cc2F)c2ccccc2)on1 (stereo not given)
DeltaTC (Rattus norvegicus [2]): -50%

IC50 [3]: 150 nM
SMILES: CCCCCCCCCCCCc1cc(C(C)(C)C(=O)Nc2c(OC)cc(OC)cc2OC)no1
DeltaTC (Rattus norvegicus [2]): -40%

IC50 [3]: 31 nM
SMILES: CCCCCCCCCCCCc1nc(C(C(=O)Nc2c(OC)cc(OC)cc2OC)c2ccccc2)no1 (stereo not given)
DeltaTC (Rattus norvegicus [1]): -56%
DeltaTC (Rattus norvegicus [2]): -54%

IC50 [3]: 110 nM
SMILES: CCCCCCCCCCCCc1cn(C(C(=O)Nc2c(OC)cc(OC)cc2OC)c2ccccc2)cn1 (stereo not given)
DeltaTC (Rattus norvegicus [1]): -43%
DeltaTC (Rattus norvegicus [2]): -62%

IC50 [3]: 31 nM
SMILES: CCCCCCCCCCCCc1noc(C(C(=O)Nc2c(OC)cc(OC)cc2OC)c2ccccc2)n1 (stereo not given)
DeltaTC (Rattus norvegicus [1]): -58%
DeltaTC (Rattus norvegicus [2]): -60%

IC50 [3]: 46 nM
SMILES: CCCCCCCCCCCCc1cnn(C(C(=O)Nc2c(OC)cc(OC)cc2OC)c2ccccc2)c1 (stereo not given)
DeltaTC (Rattus norvegicus [1]): -59%
DeltaTC (Rattus norvegicus [2]): -72%

From ChEMBL document CHEMBL1129424, “Heterocyclic amides: inhibitors of acyl-CoA:cholesterol O-acyl transferase with hypocholesterolemic activity in several species and antiatherosclerotic activity in the rabbit” (J Med Chem, 1996)
